T cell modulator: modulators of CD8 T cell-vesicle binding, primary screen, mouse 2C CD8+ T cells, flow cytometry | 2C CD8+ T cell-vesicle binding; active compounds read low | response (vesicle binding), % at 7 µM | 0.068% of 330,000 active;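 active = response, share of CD8 T cells binding vesicles, and their 90th percentile fluorescence all below set limits, cut at about 80% in these data, passing the limit was not always enough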;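 note: values below 100% mean blocked vesicle binding to the CD8+ T cells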
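Read-out – percent CD8+ FL2 mean versus row control · System – murine 2C transgenic CD8+ T lymphocytes · Times – 1.5 h cell–vesicle binding at 37 °C, then 20 min icy labelling · Control set – naked vesicles low, QL9 vesicles with vehicle high · Detection – cytometric PE anti-B7-1 and Alexa647 anti-CD8 signals after 1% paraformaldehyde fixation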
GASC-1 inh: inhibitors of GASC-1 histone demethylase, primary screen, biochemical, fluorescence, DELFIA europium; Lysine-specific demethylase 4C (Homo sapiens), Q9H3R0; GST-JMJD2C(1-420) H3K9me3 demethylation; inhibition, % at 2.35 µM; 0.069% of 330,000 active; AID 2099, 2009;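 active = more than half of a compound's replicate wells show inhibition beyond 50%, single wells judged on their own value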;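 note: signal counts dimethyl H3K9 product captured on neutravidin plate; 0% = median of DMSO wells and 100% = 0.3 times that DMSO median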
Target sequence (Q9H3R0 1-420 limits assumed): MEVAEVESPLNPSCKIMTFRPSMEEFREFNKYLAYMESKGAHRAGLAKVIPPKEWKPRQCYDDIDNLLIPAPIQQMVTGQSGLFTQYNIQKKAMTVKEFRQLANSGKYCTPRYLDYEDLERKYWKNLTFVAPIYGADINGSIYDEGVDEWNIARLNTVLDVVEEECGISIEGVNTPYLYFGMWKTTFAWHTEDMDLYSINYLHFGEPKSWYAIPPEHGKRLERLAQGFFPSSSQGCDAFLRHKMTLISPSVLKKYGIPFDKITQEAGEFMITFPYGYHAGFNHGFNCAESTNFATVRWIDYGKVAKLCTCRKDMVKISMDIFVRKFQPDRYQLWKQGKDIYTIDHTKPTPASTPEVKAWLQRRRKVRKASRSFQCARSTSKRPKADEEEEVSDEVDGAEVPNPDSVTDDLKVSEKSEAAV
Rtt109 HAT inh: inhibitors of C. albicans Rtt109/Vps75 HAT, primary screen, biochemical, ThioGlo CoA-SH fluorescence, plate reader; AID 540336, 2011; purified Rtt109/Vps75, 4 h; Histone acetyltransferase RTT109 (Candida albicans (strain SC5314 / ATCC MYA-2876)), …; inhibition, % at 34.9 µM; 0.16% of 330,000 active;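 active = inhibition of at least 50% in every replicate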
NR3A LBD binder: binders of NR3A ligand-binding domain, primary screen, biophysical, differential scanning fluorimetry, uHTS. Glutamate receptor ionotropic, NMDA 3A (GRIN3A) ligand-binding domain. NR3A LBD differential scanning fluorimetry, Tm shift; 0% = protein alone, 100% = glycine-bound protein. Tm shift relative to glycine control, % at 25 µM. 2.5% of 340,000 active;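 active = melting temperature shift of at least 10% of the positive control shift, at one fixed dose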
* = called active by the depositor; i = inactive; ? = inconclusive; nt = no result shown. This is a sample that favours compounds with a hit; in the whole collection about 2.8% have one here.

SMILES | T cell modulator | GASC-1 inh | Rtt109 HAT inh | NR3A LBD binder
COC(=O)[C@]1(C)N[C@H](CN(C)C(=O)Nc2ccc(F)cc2)[C@@H]2C(=O)N(C)C(=O)[C@@H]21 | 374 | 37 | -10 | 1
CON(c1nc(N(C)C)nc(N(C)C)n1)S(=O)(=O)c1ccccc1Cl | 422 | 0 | nt | -18
CC(=O)c1c(C)[nH]c(C(=O)CN2CCN(S(=O)(=O)c3ccccc3[N+](=O)[O-])CC2)c1C | 209 | nt | -13 | 0
N#Cc1c(-c2ccccc2)nc(-c2ccccc2)nc1N1CCOCC1 | 287 | 9 | -5 | 0
S=C(Nc1ccccc1)Nc1ccc(OCc2ccccc2)cc1 | 791 | 3 | -7 | 9
Cc1c(Cl)c([N+](=O)[O-])nn1CCCC(=O)Nc1cccc(O)c1 | 292 | 27 | 2 | 12*
O=C(CCCOc1ccccc1)NNC(=O)c1ccncc1 | 600 | 8 | 3 | 0
COc1ccc(-c2csc(NC(=O)Nc3ccccc3)n2)cc1 | 247 | -7 | 11 | 26*
CC(C)c1nc2sc3c(=S)nc[nH]c3c2c2c1CCC2 | 198 | -8 | 5 | 38*
O=S(=O)(Nc1ccc(-c2ccc3nncn3n2)cc1)c1ccccc1F | 818 | -24 | 7 | 2
Nc1nonc1-n1nnc(C(=O)N/N=C/c2ccoc2)c1CSc1ccccc1 | 340 | -2 | 7 | 16*
C/C(=N\NC(=O)Cc1c[nH]c2ccccc12)c1ccc2ccccc2c1 | 323 | -21 | 3 | 15*
COc1cc(/C=C2/NC(=O)N(Cc3ccccc3F)C2=O)cc(OC)c1O | 598 | -17 | -2 | 1
O=C(Nc1ccc(NC(=O)c2cc3ccccc3o2)cc1)c1ccco1 | 211 | 9 | -4 | 26*
Cc1ccc(C(=O)Nc2ccc3c(c2)C(=O)N(CC2CCCO2)C3=O)cc1 (stereo not given) | 65* | 22 | -1 | -2
COc1ccc(/C=N/Nc2nnc(-c3ncc[nH]3)c3ccccc23)cc1 | 372 | -4 | 5 | 2
O=C(Nc1ccc2snnc2c1)Nc1cccc2ccccc12 | 310 | 14 | 37 | 38*
O=C(Nc1ccc(S(=O)(=O)N2CCOCC2)cc1)c1nn(-c2ccc(F)cc2)ccc1=O | 297 | 6 | 3 | -1
COc1coc(C(O)CN)cc1=O (stereo not given) | 417 | 13 | nt | -1
O=C(Nc1cccc(NC(=O)c2cccs2)c1)c1ccc([N+](=O)[O-])o1 | 131 | -5 | 3 | 8
COc1cccc(OCCOc2ccc(/C=C3/SC(=S)NC3=O)cc2)c1 | 400 | 13 | nt | 10*
COc1ccc(-c2csc(/C(C#N)=C\c3ccc(O)c([N+](=O)[O-])c3)n2)cc1OC | 112 | 9 | -5 | -4
Cc1onc(-c2ccccc2)c1C(=O)NCc1ccccc1F | 197 | 6 | 5 | -2
COc1ccc(O)c(/C=C2/SC(=S)N(Cc3ccccc3)C2=O)c1 | 195 | -24 | 12 | 16*
Cc1[nH]n2c(=O)cc(-c3ccc([N+](=O)[O-])cc3)nc2c1-c1ccccc1 | 197 | 11 | 40 | 14*
SMILES | T cell modulator | GASC-1 inh | Rtt109 HAT inh | NR3A LBD binder
CC(C)(C)c1cc(N)n2nc(C(C)(C)C)cc2n1 | 402 | 0 | 53* | 1
COc1cccc(CNC(=O)Cc2ccc(OC)c(S(=O)(=O)N3CCOCC3)c2)c1 | 327 | -4 | nt | 0
Cc1cn(-c2cc(C(=O)Nc3ccc(C)c(NC(=O)C(=O)c4c[nH]c5ccccc45)c3)cc(C(F)(F)F)c2)cn1 | 714 | ? | 1 | 12*
CN(Cc1ccccc1)CC(O)CN(C)Cc1ccccc1 | nt | nt | 5 | 1
O=C(CN1C(=O)c2ccccc2S1(=O)=O)N1CCCCC1 | 327 | -6 | 8 | -6
CCN(CC)c1ccc(/C=N/NC(=O)c2cccc(S(=O)(=O)Nc3ccccc3OC)c2)c(O)c1 | 174 | 6 | 1 | 14*
O=C(N/N=C/c1cccc(O)c1)c1ccc(COc2cccc3cccnc23)cc1 | 513 | 2 | -5 | 4
CC(=NNC(=O)COc1cccc(C)c1)c1cccnc1 | 418 | -1 | -6 | 1
O=C(NCCC1=CCCCC1)C1CCN(S(=O)(=O)c2ccccc2C(F)(F)F)CC1 | 479 | 7 | -12 | -2
Cc1ccc(NC(=O)c2ncn(CCCNCCCc3ccccc3)n2)cc1C | nt | nt | 1 | 0
O=C(N/C=N/O)C(c1ccccc1)c1ncc(C(F)(F)F)cc1Cl (stereo not given) | 181 | 78 | 6 | -1
CCN(C(=O)COC(=O)c1ccccc1Cc1ccccc1)c1c(N)n(Cc2ccccc2)c(=O)[nH]c1=O | nt | nt | 12 | 0
COc1cc(C(=O)NNC(=O)CNC(=O)c2ccc(Br)o2)cc(OC)c1OC | 286 | -2 | 47 | 1
CS(=O)(=O)c1ccc(Cl)c(C(=O)Nc2ccc3nc(N4CCOCC4)sc3c2)c1 | 404 | 3 | -3 | 3
O=C(C1CCCO1)N1N=C(c2ccc(Br)cc2)CC1c1ccco1 (stereo not given) | 311 | 4 | -9 | 16*
CC(=O)Nc1ccc(Nc2cc(C)nc3c(-c4ccc(Cl)cc4)cnn23)cc1 | 282 | -15 | -10 | 30*
CN(Cc1cccc(Cl)c1Cl)C(=O)c1ccccc1SCC(=O)N1CCCC1 | nt | nt | -7 | -1
COc1ccc2[nH]c(C(=O)Nc3ccc(C)c(F)c3)cc2c1 | 570 | -7 | -3 | 7
O=c1c2ccccc2oc2cc(-c3ccc4cc[nH]c4c3)ccc12 | 385 | 9 | 11 | -2
O=C(Nc1ccccc1)c1cc(S(=O)(=O)N2CCOCC2)cs1 | 145 | 12 | 12 | 1
NS(=O)(=O)c1ccc(N2N=C(c3ccccc3)CC2c2cccc(Cl)c2)cc1 (stereo not given) | nt | nt | -16 | 24*
O=C(Nc1nc(-c2cccs2)cs1)c1cccc(S(=O)(=O)N2CCCCC2)c1 | 211 | 2 | -13 | 10*
Cc1ccc(Nc2nnc(SCC(=O)c3ccc(O)cc3O)s2)cc1 | 138 | 13 | 11 | 26*
O=c1c(Cl)c(N2CCOCC2)cnn1-c1nc2ccccc2[nH]1 | 298 | -2 | -1 | -2
Cc1c(Cl)c([N+](=O)[O-])nn1CCCC(=O)Nc1cccc(Cl)c1Cl | 490 | 7 | -10 | -22
CC(=O)NC(NC(=S)Nc1ccc(S(N)(=O)=O)cc1)C(Cl)(Cl)Cl (stereo not given) | 331 | 11 | -6 | -1
COc1ccccc1Nc1nc(-c2cccc([N+](=O)[O-])c2)cs1 | 654 | 3 | 11 | 33*
COc1ccc(N=C2SC(CC(=O)Nc3cccc(Cl)c3)C(=O)N2Cc2ccco2)cc1 (stereo not given) | 274 | -5 | -2 | 12*
